Experimental data as given in ChEMBL document CHEMBL2069168, “Synthesis and biological evaluation of truncated α-galactosylceramide derivatives focusing on cytokine induction profile” (2012).
Calls of active or inactive are those of the source. No cut-off for these calls is given here.

What was measured:
[1] = organism: Mus musculus; assay: Immunostimulatory activity in C57BL/6 mouse natural killer cells assessed as IFN-gamma secretion at 100 ng/ml by ELISA relative to OCH; format: functional
[2] = test system: Dendritic cell; assay: Immunostimulatory activity in C57BL/6 mouse dendritic cells assessed as IL-12 secretion at 100 ng/ml by ELISA relative to OCH; format: functional, cell-based
[3] = test system: Splenocyte; assay: Immunostimulatory activity in C57BL/6 mouse splenocytes assessed as IFN-gamma release at 100 ng/ml after 72 hrs by ELISA relative to OCH; format: functional
Method in brief: (§1)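 Splenocytes from female C57BL/6 mice (6–8 weeks) in RPMI1640 with 10% FBS, 5×10^-5 M 2-mercaptoethanol, 1 mM pyruvate, 25 mM HEPES; 5×10^5 cells/well stimulated with glycolipid at 100 ng/ml, 72 h, 37 °C. Supernatant IL-4 and IFN-γ by ELISA; values expressed relative to OCH reference included in every run, mean of at least three experiments.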

[4] = test system: Splenocyte; assay: Immunostimulatory activity in C57BL/6 mouse splenocytes assessed as IL-4 release at 100 ng/ml after 72 hrs by ELISA relative to OCH; format: functional; method in brief: as §1
[5] = organism: Mus musculus; assay: Immunostimulatory activity in C57BL/6 mouse splenocytes at 100 ng/ml after 72 hr assessed as IFN-gamma secretion
[6] = organism: Mus musculus; assay: Immunostimulatory activity in C57BL/6 mouse splenocytes at 100 ng/ml after 72 hrs assessed as IL-4 secretion
[7] = test system: Mus musculus; assay: Immunosuppressive activity iv in C57BL/6 mouse assessed as inhibition of OCH-induced IL-4 secretion at 0.1 ug/mouse, iv administered 15 mins before OCH challenge; format: functional, organism-based
Method in brief: (§2)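 Female C57BL/6 mice (9 weeks); glycolipids dissolved in 0.5% DMSO in saline. Test compound given iv via tail vein at 0.1 µg/mouse 15 min before iv OCH (0.1 µg/mouse). Sera taken 3, 6, 9 h after second injection; serum IL-4 and IFN-γ by ELISA. Mean ± SD, N = 4–5; Student's t-test versus vehicle.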

[8] = test system: Mus musculus; assay: Immunosuppressive activity iv in C57BL/6 mouse assessed as inhibition of OCH-induced IFN-gamma secretion at 0.1 ug/mouse, iv administered 15 mins before OCH challenge; format: functional, organism-based; method in brief: as §2

## CCCCCCCCCCCCCCCCCCCCCCCCCC(=O)N[C@@H](CC[C@H]1O[C@H](CO)[C@H](O)[C@H](O)[C@H]1O)[C@H](O)[C@H](O)CCCCCCCCCCCCCC
[1]
  Activity: Active
[2]
  Activity: Active

## CCCCCCCCCCCCCCCCCCCCCCCCCC(=O)N[C@@H](CO[C@H]1O[C@H](CO)[C@H](O)[C@H](O)[C@H]1O)[C@H](O)[C@H](O)CCCCC
[3]
  Activity: 504%
[4]
  Activity: 129%

## CCCCCCCCCCCCCCCCCCCCCCCC(=O)N[C@@H](CO[C@H]1O[C@H](CO)[C@H](O)[C@H](O)[C@H]1O)[C@H](O)[C@H](O)CC1CCCC1
[5]
  Activity: 74%
[6]
  Activity: 98%

## CCCCCCCCCCCCCCCCCCCCCCCC(=O)N[C@@H](CO[C@H]1O[C@H](CO)[C@H](O)[C@H](O)[C@H]1O)[C@H](O)[C@H](O)COc1ccccc1
[5]
  Activity: 80%
[6]
  Activity: 99%

## CCCCCCCCCCCCCCCCCCCCCCC(=O)N[C@@H](CO[C@H]1O[C@H](CO)[C@H](O)[C@H](O)[C@H]1O)[C@H](O)[C@H](O)CCCC
[3]
  Activity: 148%
[4]
  Activity: 97%

## CCCCCCCCCCCCCCCCCCCCCCC(=O)N[C@@H](CO[C@H]1O[C@H](CO)[C@H](O)[C@H](O)[C@H]1O)[C@H](O)[C@H](O)CCCCC
[3]
  Activity: 93%
[4]
  Activity: 103%

## CCCCCCCCCCCCCCCCCCCCCCCCCC(=O)N[C@@H](CO[C@H]1O[C@H](CO)[C@H](O)[C@H](O)[C@H]1O)[C@H](O)[C@H](O)CCCCCCCCCCCCCC [RGI-7000]
[3]
  Activity: 569%
[4]
  Activity: 128%

## CCCCCCCCCCCCCCCCCCCCCCC(=O)N[C@@H](CO[C@H]1O[C@H](CO)[C@H](O)[C@H](O)[C@H]1O)[C@H](O)[C@H](O)CCCCCC
[3]
  Activity: 113%
[4]
  Activity: 97%

## CCCCCCCCCCCCCCCCCCCCCCCC(=O)N[C@@H](CO[C@H]1O[C@H](CO)[C@H](O)[C@H](O)[C@H]1O)[C@H](O)[C@H](O)COCCC
[5]
  Activity: 161%
[6]
  Activity: 103%

## CCCCCCCCCCCCCCCCCCCCCC(=O)N[C@@H](CO[C@H]1O[C@H](CO)[C@H](O)[C@H](O)[C@H]1O)[C@H](O)[C@H](O)CCCCC
[3]
  Activity: 46%
[4]
  Activity: 51%

## CCCCCCCCCCCCCCCCCCCCCCCC(=O)N[C@@H](CO[C@H]1O[C@H](CO)[C@H](O)[C@H](O)[C@H]1O)[C@H](O)[C@H](O)CCCC
[3]
  Activity: 112%
[4]
  Activity: 115%

## CCCCCCCCCCCCCCCCCCCCCCCC(=O)N[C@@H](CO[C@H]1O[C@H](CO)[C@H](O)[C@H](O)[C@H]1O)[C@H](O)[C@H](O)COC
[5]
  Activity: 64%
[6]
  Activity: 86%

## CCCCCCCCCCCCCCCCCCCCCCCC(=O)N[C@@H](CO[C@H]1O[C@H](CO)[C@H](O)[C@H](O)[C@H]1O)[C@H](O)[C@H](O)CCc1ccccc1
[5]
  Activity: 35%
[6]
  Activity: 57%

## CCCCCCCCCCCCCCCCCCCCCCCC(=O)N[C@@H](CC[C@H]1O[C@H](CO)[C@H](O)[C@H](O)[C@H]1O)[C@H](O)[C@H](O)CCCCC
[5]
  Activity: 0%
[6]
  Activity: 1%
[7]
  inhibition: inactive
[8]
  inhibition: inactive

## CCCCCCCCCCCCCCCCCCCCCCCC(=O)N[C@@H](CO[C@H]1O[C@H](CO)[C@H](O)[C@H](O)[C@H]1O)[C@H](O)[C@H](O)CCC
[3]
  Activity: 96%
[4]
  Activity: 105%

## CCCCCCCCCCCCCCCCCCCCCCCC(=O)N[C@@H](CO[C@H]1O[C@H](CO)[C@H](O)[C@H](O)[C@H]1O)[C@H](O)[C@H](O)COCCCCCCCCCCCC
[5]
  Activity: 227%
[6]
  Activity: 78%

## CCCCCCCCCCCCCCCCCCCC(=O)N[C@@H](CO[C@H]1O[C@H](CO)[C@H](O)[C@H](O)[C@H]1O)[C@H](O)[C@H](O)CCCCC
[3]
  Activity: 9%
[4]
  Activity: 6%

## CCCCCCCCCCCCCCCCCCCCCCCC(=O)N[C@@H](CO[C@H]1O[C@H](CO)[C@H](O)[C@H](O)[C@H]1O)[C@H](O)[C@H](O)CCCCC
[5]
  Activity: 100%
[3]
  Activity: 100%
[6]
  Activity: 100%
[4]
  Activity: 100%

## CCCCCCCCCCCCCCCCCCCCCCCC(=O)N[C@@H](CO[C@H]1O[C@H](CO)[C@H](O)[C@H](O)[C@H]1O)[C@H](O)[C@H](O)Cc1ccc(C)cc1
[5]
  Activity: 76%
[6]
  Activity: 78%

## CCCCCCCCCCCCCCCCCCCCCCCCCCCC(=O)N[C@@H](CO[C@H]1O[C@H](CO)[C@H](O)[C@H](O)[C@H]1O)[C@H](O)[C@H](O)CCCCC
[3]
  Activity: 761%
[4]
  Activity: 178%

## CCCCCCCCCCCCCCCCCCCCCCCCC(=O)N[C@@H](CO[C@H]1O[C@H](CO)[C@H](O)[C@H](O)[C@H]1O)[C@H](O)[C@H](O)CCCCC
[3]
  Activity: 103%
[4]
  Activity: 154%

## CCCCCCCCCCCCCCCCCCCCCCCC(=O)N[C@@H](CO[C@H]1O[C@H](CO)[C@H](O)[C@H](O)[C@H]1O)[C@H](O)[C@H](O)Cc1ccccc1
[5]
  Activity: 284%
[6]
  Activity: 211%
